Laboratory results from ChEMBL document CHEMBL1154716, “Synthesis of some new S-triazine based chalcones and their derivatives as potent antimicrobial agents” (2010).
≈ marks a conversion by molar mass, not a printed value. Calls of active or inactive are those of the source. No cut-off for these calls is given here.

Columns and labels:
[1] = test system: Listeria monocytogenes; assay: Antimicrobial activity against Listeria monocytogenes at 1 umol/spot after 18 hrs by TLC-bioautographic method; format: functional
Procedure, shortened: (§1)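 TLC bioautography. Samples are spotted on silica gel TLC plates, then sprayed with bacteria (1.0 × 10^5 cfu/ml) in tryptic soy broth. Plates are incubated 18 h at 37 C and sprayed with 3% aqueous p-iodonitrotetrazolium violet. After a further 3 h, growth is stopped with 70% EtOH. White zones on a pink background are scored as inhibition-zone diameter with standard errors.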

[2] = test system: Enterobacter cloacae; assay: Antimicrobial activity against Enterobacter cloacae at 1 umol/disk after 24 hrs by disk diffusion assay; format: functional
Procedure, shortened: (§2)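 Disc diffusion on 4 mm filter discs. Bacteria are grown overnight in LB at 28 C, then adjusted in saline to 1.0 × 10^5 cfu/ml. The suspension is mixed into top agar over peptone agar plates. Plates are incubated 24 h at 28 C, and growth-inhibition zone diameter is measured. Streptomycin and ampicillin controls are applied from a 1 mg/ml stock. Tests are done in duplicate.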

[3] = test system: Bacillus cereus; assay: Antimicrobial activity against Bacillus cereus after 24 hrs by microdilution technique; format: functional
Procedure, shortened: (§3)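 Broth microdilution in LB medium. Inoculum is 1.0 × 10^4 cfu per well, from a saline-adjusted suspension of 1.0 × 10^5 cfu/ml. Compounds are dissolved in DMSO. Incubated 24 h at 28 C. MIC is the lowest concentration with no visible growth under a binocular microscope. MBC is read by subculture into fresh broth for 72 h, with no growth taken as 99.5% kill. OD is read at 655 nm.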

[4] = test system: Micrococcus flavus; assay: Antimicrobial activity against Micrococcus flavus at 1 umol/disk after 24 hrs by disk diffusion assay; format: functional; procedure, shortened: as §2
[5] = test system: Listeria monocytogenes; assay: Antimicrobial activity against Listeria monocytogenes after 24 hrs by microdilution technique; format: functional; procedure, shortened: as §3
[6] = test system: Salmonella typhimurium; assay: Antimicrobial activity against Salmonella Typhimurium after 24 hrs by microdilution technique; format: functional, Salmonella enterica subsp. enterica serovar Typhimurium; settings: Salmonella enterica; procedure, shortened: as §3
[7] = test system: Salmonella typhimurium; assay: Antimicrobial activity against Salmonella Typhimurium at 10 ug/disk after 24 hrs by disk diffusion assay; format: functional, organism-based; settings: Salmonella enterica subsp. enterica serovar Typhimurium; procedure, shortened: as §2
[8] = test system: Listeria monocytogenes; assay: Antimicrobial activity against Listeria monocytogenes at 10 ug/disk after 24 hrs by disk diffusion assay; format: functional; procedure, shortened: as §2
[9] = test system: Bacillus cereus; assay: Antimicrobial activity against Bacillus cereus at 1 umol/spot after 18 hrs by TLC-bioautographic method; format: functional; procedure, shortened: as §1
[10] = test system: Pseudomonas aeruginosa; assay: Antimicrobial activity against Pseudomonas aeruginosa after 24 hrs by microdilution technique; format: functional; procedure, shortened: as §3
[11] = test system: Bacillus cereus; assay: Antimicrobial activity against Bacillus cereus at 10 ug/disk after 24 hrs by disk diffusion assay; format: functional; procedure, shortened: as §2
[12] = test system: Escherichia coli; assay: Antimicrobial activity against Escherichia coli at 1 umol/spot after 18 hrs by TLC-bioautographic method; format: functional; procedure, shortened: as §1
[13] = test system: Enterobacter cloacae; assay: Antimicrobial activity against Enterobacter cloacae after 24 hrs by microdilution technique; format: functional; procedure, shortened: as §3
[14] = test system: Staphylococcus aureus; assay: Antimicrobial activity against Staphylococcus aureus at 1 umol/disk after 24 hrs by disk diffusion assay; format: functional; procedure, shortened: as §2
[15] = test system: Pseudomonas aeruginosa; assay: Antimicrobial activity against Pseudomonas aeruginosa at 10 ug/disk after 24 hrs by disk diffusion assay; format: functional; procedure, shortened: as §2
[16] = test system: Escherichia coli; assay: Antimicrobial activity against Escherichia coli at 10 ug/disk after 24 hrs by disk diffusion assay; format: functional; procedure, shortened: as §2
[17] = test system: Micrococcus flavus; assay: Antimicrobial activity against Micrococcus flavus at 10 ug/disk after 24 hrs by disk diffusion assay; format: functional; procedure, shortened: as §2
[18] = test system: Micrococcus flavus; assay: Antimicrobial activity against Micrococcus flavus after 24 hrs by microdilution technique; format: functional; procedure, shortened: as §3
[19] = test system: Staphylococcus aureus; assay: Antimicrobial activity against Staphylococcus aureus at 10 ug/disk after 24 hrs by disk diffusion assay; format: functional; procedure, shortened: as §2
[20] = test system: Staphylococcus aureus; assay: Antimicrobial activity against Staphylococcus aureus after 24 hrs by microdilution technique; format: functional; procedure, shortened: as §3
[21] = test system: Pseudomonas aeruginosa; assay: Antimicrobial activity against Pseudomonas aeruginosa at 1 umol/spot after 18 hrs by TLC-bioautographic method; format: functional; procedure, shortened: as §1
[22] = test system: Escherichia coli; assay: Antimicrobial activity against Escherichia coli at 1 umol/disk after 24 hrs by disk diffusion assay; format: functional; procedure, shortened: as §2
[23] = test system: Escherichia coli; assay: Antimicrobial activity against Escherichia coli after 24 hrs by microdilution technique; format: functional; procedure, shortened: as §3
[24] = test system: Listeria monocytogenes; assay: Antimicrobial activity against Listeria monocytogenes at 1 umol/disk after 24 hrs by disk diffusion assay; format: functional; procedure, shortened: as §2
[25] = test system: Bacillus cereus; assay: Antimicrobial activity against Bacillus cereus at 1 umol/disk after 24 hrs by disk diffusion assay; format: functional; procedure, shortened: as §2
[26] = test system: Salmonella typhimurium; assay: Antimicrobial activity against Salmonella Typhimurium at 1 umol/disk after 24 hrs by disk diffusion assay; format: functional, organism-based; settings: Salmonella enterica subsp. enterica serovar Typhimurium; procedure, shortened: as §2
[27] = test system: Enterobacter cloacae; assay: Antimicrobial activity against Enterobacter cloacae at 10 ug/disk after 24 hrs by disk diffusion assay; format: functional; procedure, shortened: as §2
[28] = test system: Enterobacter cloacae; assay: Antimicrobial activity against Enterobacter cloacae at 1 umol/spot after 18 hrs by TLC-bioautographic method; format: functional; procedure, shortened: as §1
[29] = test system: Staphylococcus aureus; assay: Antimicrobial activity against Staphylococcus aureus at 1 umol/spot after 18 hrs by TLC-bioautographic method; format: functional; procedure, shortened: as §1
[30] = test system: Pseudomonas aeruginosa; assay: Antimicrobial activity against Pseudomonas aeruginosa at 1 umol/disk after 24 hrs by disk diffusion assay; format: functional; procedure, shortened: as §2
[31] = test system: Micrococcus flavus; assay: Antimicrobial activity against Micrococcus flavus at 1 umol/spot after 18 hrs by TLC-bioautographic method; format: functional; procedure, shortened: as §1
[32] = test system: Salmonella typhimurium; assay: Antimicrobial activity against Salmonella Typhimurium at 1 umol/spot after 18 hrs by TLC-bioautographic method; format: functional, Salmonella enterica subsp. enterica serovar Typhimurium; procedure, shortened: as §1

SMILES	inhibition zone (IZ) [1]	inhibition zone (IZ) [2]	MBC [3]	MIC [3]	inhibition zone (IZ) [4]	MBC [5]	MIC [5]	MBC [6]	MIC [6]	inhibition zone (IZ) [7]	inhibition zone (IZ) [8]	inhibition zone (IZ) [9]	MBC [10]	MIC [10]	inhibition zone (IZ) [11]	inhibition zone (IZ) [12]	MBC [13]	MIC [13]	inhibition zone (IZ) [14]	inhibition zone (IZ) [15]	also measured
N#Cc1c(-c2cccs2)cc(-c2ccc(Nc3nc(Nc4ccccc4)nc(Nc4ccccc4)n3)cc2)nc1N	0.09 millimeter	inactive	90 µM (≈ 49.8 µg/mL)	45 µM (≈ 24.9 µg/mL)	0.04 millimeter	360 µM (≈ 199 µg/mL)	180 µM (≈ 99.7 µg/mL)	90 µM (≈ 49.8 µg/mL)	45 µM (≈ 24.9 µg/mL)	inactive	inactive	inactive	180 µM (≈ 99.7 µg/mL)	90 µM (≈ 49.8 µg/mL)	inactive	0.06 millimeter	180 µM (≈ 99.7 µg/mL)	90 µM (≈ 49.8 µg/mL)	inactive	inactive	inhibition zone (IZ) [16]: inactive; zone of inhibition at 10 µg/disc ([17]; read-out: IZ): 7 mm; MBC [18]: 90 µM (≈ 49.8 µg/mL); MIC [18]: 45 µM (≈ 24.9 µg/mL); inhibition zone (IZ) [19]: inactive; MBC [20]: 180 µM (≈ 99.7 µg/mL); MIC [20]: 90 µM (≈ 49.8 µg/mL); inhibition zone (IZ) [21]: inactive; inhibition zone (IZ) [22]: inactive; MBC [23]: 90 µM (≈ 49.8 µg/mL); MIC [23]: 45 µM (≈ 24.9 µg/mL); inhibition zone (IZ) [24]: inactive; inhibition zone (IZ) [25]: inactive; inhibition zone (IZ) [26]: inactive; inhibition zone (IZ) [27]: inactive; inhibition zone (IZ) [28]: 0.08 millimeter; inhibition zone (IZ) [29]: inactive; inhibition zone (IZ) [30]: inactive; inhibition zone (IZ) [31]: 0.08 millimeter; inhibition zone (IZ) [32]: 0.07 millimeter
O=C(/C=C/c1ccc(Cl)cc1)c1ccc(Nc2nc(Nc3ccccc3)nc(Nc3ccccc3)n2)cc1	0.07 millimeter	inactive	386 µM (≈ 200 µg/mL)	193 µM (≈ 100 µg/mL)	inactive	772 µM (≈ 401 µg/mL)	386 µM (≈ 200 µg/mL)	772 µM (≈ 401 µg/mL)	386 µM (≈ 200 µg/mL)	inactive	inactive	inactive	772 µM (≈ 401 µg/mL)	386 µM (≈ 200 µg/mL)	inactive	inactive	386 µM (≈ 200 µg/mL)	193 µM (≈ 100 µg/mL)	inactive	inactive	inhibition zone (IZ) [16]: inactive; inhibition zone (IZ) [17]: inactive; MBC [18]: 386 µM (≈ 200 µg/mL); MIC [18]: 193 µM (≈ 100 µg/mL); inhibition zone (IZ) [19]: inactive; MBC [20]: 772 µM (≈ 401 µg/mL); MIC [20]: 386 µM (≈ 200 µg/mL); inhibition zone (IZ) [21]: inactive; inhibition zone (IZ) [22]: inactive; MBC [23]: 772 µM (≈ 401 µg/mL); MIC [23]: 772 µM (≈ 401 µg/mL); inhibition zone (IZ) [24]: inactive; inhibition zone (IZ) [25]: inactive; inhibition zone (IZ) [26]: inactive; inhibition zone (IZ) [27]: inactive; inhibition zone (IZ) [28]: 0.08 millimeter; inhibition zone (IZ) [29]: inactive; inhibition zone (IZ) [30]: inactive; inhibition zone (IZ) [31]: 0.07 millimeter; inhibition zone (IZ) [32]: 0.09 millimeter
